# Active and inactive are the calls of the source.
# Experiments:
# SK-MEL-28 [1] = experiment: Cytotoxicity against human SK-MEL-28 cells assessed as cell growth at 8 nM by sulforhodamine B assay relative to control; format: functional; conditions: read-out: Activity
# SK-MEL-2 [2] = experiment: Cytotoxicity against human SK-MEL-2 cells assessed as cell growth at 8 nM by sulforhodamine B assay relative to control; format: functional; conditions: read-out: Activity
# NCI-H23 [3] = experiment: Cytotoxicity against human NCI-H23 cells assessed as cell growth at 8 nM by sulforhodamine B assay relative to control; format: functional; conditions: read-out: Activity
# Escherichia coli = experiment: Antimicrobial activity against Escherichia coli ATCC 35218 by CLSI method; format: functional, organism-based
# MDA-MB-231 = experiment: Antitumor activity against human MDA-MB-231 cells xenografted in mouse assessed as tumor cell killing at 4.7 mg/kg, ip qd for 4 days by MTT assay; format: functional, organism-based; set-up: dose 4.7 mg/kg
# Summary of the method: (§1)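 Hollow-fiber assay in mice. Tumor lines were grown in RPMI-1640 with 10% FBS and 2 mM glutamine. Cells at 2 × 10^6 cells/ml were loaded into 1 mm PVDF fibers (500,000 Da cutoff), heat-sealed at 2 cm and held 24–48 h at 37 °C, 5% CO2 before implantation. Compound was given IP. Fibers were collected the day after the fourth treatment for MTT (OD 540 nm, group means). A ≥50% cut in percent net growth versus vehicle counted as positive.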
# NCI-H23 [4] = experiment: Antitumor activity against human NCI-H23 cells xenografted in mouse assessed as tumor cell killing at 4.7 mg/kg, ip qd for 4 days by MTT assay; format: functional, organism-based; set-up: dose 4.7 mg/kg; summary of the method: as §1
# NCI-H226 = experiment: Cytotoxicity against human NCI-H226 cells by sulforhodamine B assay; format: functional; conditions: for TGI: read-out: pTGI (converted)
# Summary of the method: (§2)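 NCI Developmental Therapeutics Program 60-cell-line human tumor panel screen, run at NCI. A single-concentration pre-screen was followed by a five-concentration dose-response in 10-fold steps. GI50 is the concentration that reduces growth of treated cells to half that of untreated control cells. TGI is the concentration that completely halts growth.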
# HOP-92 = experiment: Cytotoxicity against human HOP92 cells assessed as cell growth at 8 nM by sulforhodamine B assay relative to control; format: functional; conditions: read-out: Activity
# OVCAR-3 = experiment: Cytotoxicity against human OVCAR3 cells assessed as cell growth at 8 nM by sulforhodamine B assay relative to control; format: functional; conditions: read-out: Activity
# UO-31 [5] = experiment: Cytotoxicity against human UO31 cells assessed as cell growth at 8 nM by sulforhodamine B assay relative to control; format: functional; conditions: read-out: Activity
# HL-60(TB) [6] = experiment: Cytotoxicity against human HL-60(TB) cells assessed as cell growth at 80 nM by sulforhodamine B assay relative to control; format: functional; conditions: read-out: Activity
# NCI-H460 = experiment: Cytotoxicity against human NCI-H460 cells assessed as cell growth at 80 nM by sulforhodamine B assay relative to control; format: functional; conditions: read-out: Activity
# NCI-H522 = experiment: Cytotoxicity against human NCI-H522 cells assessed as cell growth at 80 nM by sulforhodamine B assay relative to control; format: functional; conditions: read-out: Activity
# HCT-15 = experiment: Cytotoxicity against human HCT15 cells assessed as cell growth at 80 nM by sulforhodamine B assay relative to control; format: functional; conditions: read-out: Activity
# SF-295 = experiment: Cytotoxicity against human SF295 cells assessed as cell growth at 80 nM by sulforhodamine B assay relative to control; format: functional; conditions: read-out: Activity
# SK-MEL-28 [7] = experiment: Cytotoxicity against human SK-MEL-28 cells assessed as cell growth at 80 nM by sulforhodamine B assay relative to control; format: functional; conditions: read-out: Activity
# RXF 393 = experiment: Cytotoxicity against human RXF393 cells assessed as cell growth at 80 nM by sulforhodamine B assay relative to control; format: functional; conditions: read-out: Activity
# NCI-H322M = experiment: Cytotoxicity against human NCI-H322M cells assessed as cell growth at 800 nM by sulforhodamine B assay relative to control; format: functional; conditions: read-out: Activity
# COLO 205 [8] = experiment: Cytotoxicity against human COLO205 cells assessed as cell growth at 800 nM by sulforhodamine B assay relative to control; format: functional; conditions: read-out: Activity
# Summary of the method: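 Run at NCI in the DTP 60-cell-line human tumor panel by standard procedure. Compounds were first screened at a single concentration, then tested at five tenfold-spaced concentrations. GI50 is the concentration reducing treated-cell growth to half that of untreated controls; TGI is the concentration completely halting growth.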
# UACC-62 = experiment: Cytotoxicity against human UACC62 cells assessed as cell growth at 800 nM by sulforhodamine B assay relative to control; format: functional; conditions: read-out: Activity
# KM12 = experiment: Cytotoxicity against human KM12 cells assessed as cell growth at 8 uM by sulforhodamine B assay relative to control; format: functional; conditions: read-out: Activity
# SW-620 = experiment: Cytotoxicity against human SW620 cells assessed as cell growth at 8 uM by sulforhodamine B assay relative to control; format: functional; conditions: read-out: Activity
# SF-268 = experiment: Cytotoxicity against human SF268 cells assessed as cell growth at 8 uM by sulforhodamine B assay relative to control; format: functional; conditions: read-out: Activity
# HL-60(TB) [9] = experiment: Cytotoxicity against human HL-60(TB) cells assessed as cell growth at 80 uM by sulforhodamine B assay relative to control; format: functional; conditions: read-out: Activity
# MOLT-4 = experiment: Cytotoxicity against human MOLT4 cells assessed as cell growth at 80 uM by sulforhodamine B assay relative to control; format: functional; conditions: read-out: Activity
# HCC 2998 [10] = experiment: Cytotoxicity against human HCC2998 cells assessed as cell growth at 80 uM by sulforhodamine B assay relative to control; format: functional; conditions: read-out: Activity
# U-251 = experiment: Cytotoxicity against human U251 cells assessed as cell growth at 80 uM by sulforhodamine B assay relative to control; format: functional; conditions: read-out: Activity
# SK-MEL-2 [11] = experiment: Cytotoxicity against human SK-MEL-2 cells assessed as cell growth at 80 uM by sulforhodamine B assay relative to control; format: functional; conditions: read-out: Activity
# SK-MEL-28 [12] = experiment: Cytotoxicity against human SK-MEL-28 cells assessed as cell growth at 80 uM by sulforhodamine B assay relative to control; format: functional; conditions: read-out: Activity
# OVCAR-8 = experiment: Cytotoxicity against human OVCAR8 cells assessed as cell growth at 80 uM by sulforhodamine B assay relative to control; format: functional; conditions: read-out: Activity
# UO-31 [13] = experiment: Cytotoxicity against human UO31 cells assessed as cell growth at 80 uM by sulforhodamine B assay relative to control; format: functional; conditions: read-out: Activity
# COLO 205 [14] = experiment: Antitumor activity against human COLO205 cells xenografted in mouse assessed as tumor cell killing at 4.7 mg/kg, ip qd for 4 days by MTT assay; format: functional, organism-based; set-up: dose 4.7 mg/kg; summary of the method: as §1
# HCC 2998 [15] = experiment: Cytotoxicity against human HCC2998 cells by sulforhodamine B assay; format: functional
# Summary of the method: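 Run by the NCI Developmental Therapeutics Program on its 60-line human tumour cell panel using the standard procedure. Compounds went through a single-concentration prescreen first, and those active by NCI criteria went on to a five-concentration growth-inhibition test. GI50 is the concentration that cuts growth of treated cells to half that of untreated control cells.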
# SNB-75 = experiment: Cytotoxicity against human SNB75 cells by sulforhodamine B assay; format: functional; summary of the method: as §2
# LOX IMVI = experiment: Cytotoxicity against human LOXIMVI cells by sulforhodamine B assay; format: functional; conditions: for TGI: read-out: pTGI (converted); summary of the method: as §2
smiles,measurement,setting,value
C/C=C1\NC(=O)[C@H](Cc2ccccc2)NC(=O)[C@@H](C(C)C)NC(=O)[C@@H]([C@@H](C)CC)NC(=O)[C@H](NC(=O)[C@H](NC(=O)[C@H](CCCNCc2ccc(F)c(C)c2)NC(=O)[C@H]2CCCN2C(=O)[C@H](NC(=O)[C@@H](NC(=O)[C@@H](NC(=O)[C@H](NC(=O)CCCC(C)C)C(C)C)[C@@H](C)O)C(C)C)C(C)C)[C@@H](C)CC)[C@@H](C)OC(=O)[C@H](C(C)C)NC1=O,growth at 0.008 µM,SK-MEL-28 [1],97%
same,growth at 0.008 µM,SK-MEL-2 [2],98%
same,growth at 0.008 µM,NCI-H23 [3],102%
same,Activity,Escherichia coli,inactive
same,Activity,MDA-MB-231,inactive
same,Activity,NCI-H23 [4],inactive
same,GI50,NCI-H226,1480 nM
same,TGI,NCI-H226,3020 nM
same,growth at 0.008 µM,HOP-92,104%
same,growth at 0.008 µM,OVCAR-3,105%
same,growth at 0.008 µM,UO-31 [5],100%
same,growth at 0.08 µM,HL-60(TB) [6],97%
same,growth at 0.08 µM,NCI-H460,104%
same,growth at 0.08 µM,NCI-H522,101%
same,growth at 0.08 µM,HCT-15,103%
same,growth at 0.08 µM,SF-295,85%
same,growth at 0.08 µM,SK-MEL-28 [7],105%
same,growth at 0.08 µM,RXF 393,106%
same,growth at 0.8 µM,NCI-H322M,-90%
same,growth at 0.8 µM,COLO 205 [8],-66%
same,growth at 0.8 µM,UACC-62,93%
same,growth at 8 µM,KM12,-85%
same,growth at 8 µM,SW-620,-100%
same,growth at 8 µM,SF-268,-63%
same,growth at 80 µM,HL-60(TB) [9],-37%
same,growth at 80 µM,MOLT-4,9%
same,growth at 80 µM,HCC 2998 [10],-88%
same,growth at 80 µM,U-251,-89%
same,growth at 80 µM,SK-MEL-2 [11],-21%
same,growth at 80 µM,SK-MEL-28 [12],1%
same,growth at 80 µM,OVCAR-8,48%
same,growth at 80 µM,UO-31 [13],-11%
same,Activity,COLO 205 [14],inactive
same,LC50,HCC 2998 [15],891 nM
same,GI50,HCC 2998 [15]; read-out: GI50,172 nM
same,TGI,HCC 2998 [15]; read-out: TGI,367 nM
same,GI50,HCC 2998 [15]; read-out: pGI50 (converted),174 nM
same,TGI,HCC 2998 [15]; read-out: pTGI (converted),363 nM
same,GI50,SNB-75; read-out: GI50,370 nM
same,TGI,SNB-75; read-out: TGI,1250 nM
same,GI50,SNB-75; read-out: pGI50 (converted),372 nM
same,TGI,SNB-75; read-out: pTGI (converted),1260 nM
same,GI50,LOX IMVI,1480 nM
same,LC50,LOX IMVI,4900 nM
same,TGI,LOX IMVI,2690 nM
C/C=C1\NC(=O)[C@H](Cc2ccccc2)NC(=O)[C@@H](C(C)C)NC(=O)[C@@H]([C@@H](C)CC)NC(=O)[C@H](NC(=O)[C@H](NC(=O)[C@H](CCCNCc2ccc(N3CCOCC3)cc2)NC(=O)[C@H]2CCCN2C(=O)[C@H](NC(=O)[C@@H](NC(=O)[C@@H](NC(=O)[C@H](NC(=O)CCCC(C)C)C(C)C)[C@@H](C)O)C(C)C)C(C)C)[C@@H](C)CC)[C@@H](C)OC(=O)[C@H](C(C)C)NC1=O,growth at 0.008 µM,SK-MEL-28 [1],87%
same,growth at 0.008 µM,SK-MEL-2 [2],105%
same,growth at 0.008 µM,NCI-H23 [3],105%
same,Activity,Escherichia coli,inactive
same,Activity,MDA-MB-231,inactive
same,Activity,NCI-H23 [4],inactive
same,GI50,NCI-H226,1660 nM
same,TGI,NCI-H226,3390 nM
same,growth at 0.008 µM,HOP-92,81%
same,growth at 0.008 µM,OVCAR-3,100%
same,growth at 0.008 µM,UO-31 [5],101%
same,growth at 0.08 µM,HL-60(TB) [6],96%
same,growth at 0.08 µM,NCI-H460,103%
same,growth at 0.08 µM,NCI-H522,99%
same,growth at 0.08 µM,HCT-15,107%
same,growth at 0.08 µM,SF-295,99%
same,growth at 0.08 µM,SK-MEL-28 [7],99%
same,growth at 0.08 µM,RXF 393,99%
same,growth at 0.8 µM,NCI-H322M,-76%
same,growth at 0.8 µM,COLO 205 [8],-52%
same,growth at 0.8 µM,UACC-62,100%
same,growth at 8 µM,KM12,-48%
same,growth at 8 µM,SW-620,-98%
same,growth at 8 µM,SF-268,-52%
same,growth at 80 µM,HL-60(TB) [9],-24%
same,growth at 80 µM,MOLT-4,7%
same,growth at 80 µM,HCC 2998 [10],-69%
same,growth at 80 µM,U-251,-61%
same,growth at 80 µM,SK-MEL-2 [11],-32%
same,growth at 80 µM,SK-MEL-28 [12],-13%
same,growth at 80 µM,OVCAR-8,28%
same,growth at 80 µM,UO-31 [13],-28%
same,Activity,COLO 205 [14],inactive
same,LC50,HCC 2998 [15],3310 nM
same,GI50,HCC 2998 [15]; read-out: GI50,250 nM
same,TGI,HCC 2998 [15]; read-out: TGI,877 nM
same,GI50,HCC 2998 [15]; read-out: pGI50 (converted),251 nM
same,TGI,HCC 2998 [15]; read-out: pTGI (converted),871 nM
same,GI50,SNB-75; read-out: GI50,808 nM
same,TGI,SNB-75; read-out: TGI,1900 nM
same,GI50,SNB-75; read-out: pGI50 (converted),813 nM
same,TGI,SNB-75; read-out: pTGI (converted),1910 nM
same,GI50,LOX IMVI,3160 nM
same,LC50,LOX IMVI,57500 nM
same,TGI,LOX IMVI,13500 nM
